Laboratory results taken from PubChem BioAssay AID652011 (Sanford-Burnham Center for Chemical Genomics, 2013).
pIC50: −log10 of the molar value. Values joined by “and” are separate entries in the source; they are usually repeats but may differ in a detail not shown here. Identical values can stand only once. Active and inactive are the calls of the source.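 The calls were made as follows: active = IC50 of 10 µM or lower on HIF-2a in both cell lines, but not on HIF-1a; inactive = the rest, including compounds also potent on HIF-1a.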

Key:
Assay in all cases: HIF-1a and HIF-2a reporter inhibitors, SAR follow-up, cell-based, luminescence, MIAPaCa-2, 786-0, panel (AID 652011)
[1] = system: HIF1a; details: MIAPaCa-2/PANC HIF reporter, luciferase luminescence, desferoxamine, overnight
Method in brief: (§1)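 Also added: desferoxamine added before compound. Dosing: compounds from 10 mM and 0.3125 mM stocks, 1% DMSO final. Timing: overnight seeding and compound exposure, 37 °C, 5% CO2, 10-min detection. Detection: luciferase luminescence with One-Glo reagent.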

[2] = biological target: Endothelial PAS domain-containing protein 1 (Homo sapiens) (UniProt Q99814); details: MIAPaCa-2/PANC HIF reporter, luciferase luminescence, desferoxamine, overnight; HIF2a PANC cells; mean of runs
Method in brief: as §1

[3] = system: HIF2a PANC; details: MIAPaCa-2/PANC HIF reporter, luciferase luminescence, desferoxamine, overnight
Method in brief: as §1

[4] = run 1, individual run IC50, panel line
[5] = run 2, individual run IC50, panel line

Endothelial PAS domain-containing protein 1 (Homo sapiens), sequence (Q99814 whole entry, looked up, the tested form may be a part): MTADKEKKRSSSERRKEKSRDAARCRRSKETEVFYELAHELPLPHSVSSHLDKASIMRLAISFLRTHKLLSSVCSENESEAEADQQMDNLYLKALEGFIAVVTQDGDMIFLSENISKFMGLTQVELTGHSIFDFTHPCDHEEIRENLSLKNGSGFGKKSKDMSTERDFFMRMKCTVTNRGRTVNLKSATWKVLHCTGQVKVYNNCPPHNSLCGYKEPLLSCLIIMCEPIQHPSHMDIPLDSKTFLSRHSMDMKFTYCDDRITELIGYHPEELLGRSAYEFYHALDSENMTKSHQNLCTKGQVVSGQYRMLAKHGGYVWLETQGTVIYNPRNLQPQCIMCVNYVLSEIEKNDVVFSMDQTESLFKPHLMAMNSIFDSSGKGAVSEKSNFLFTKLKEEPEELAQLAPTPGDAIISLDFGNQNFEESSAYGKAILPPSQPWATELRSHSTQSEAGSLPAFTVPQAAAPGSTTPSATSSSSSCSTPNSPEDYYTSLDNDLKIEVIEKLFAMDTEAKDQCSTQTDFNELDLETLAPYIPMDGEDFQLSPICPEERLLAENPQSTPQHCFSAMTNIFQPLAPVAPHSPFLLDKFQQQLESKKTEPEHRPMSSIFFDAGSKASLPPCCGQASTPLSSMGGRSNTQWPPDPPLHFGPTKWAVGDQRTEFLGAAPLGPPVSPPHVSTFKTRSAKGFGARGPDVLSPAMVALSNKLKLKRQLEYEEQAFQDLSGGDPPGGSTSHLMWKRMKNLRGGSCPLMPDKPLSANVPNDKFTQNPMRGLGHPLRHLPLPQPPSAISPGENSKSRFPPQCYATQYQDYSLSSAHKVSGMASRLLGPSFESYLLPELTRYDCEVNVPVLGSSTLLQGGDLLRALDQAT

Row | pIC50 [1, 4] | pIC50 [1, 5] | IC50 [2] | pIC50 [3, 4] | pIC50 [3, 5] | pIC50 [2] | SMILES
1 | < 4.00 | < 4.00 | > 99 µM (inactive) | < 4.00 | < 4.00 |  | CCNC(=O)CCc1nc(-c2ccccc2C)no1
2 | < 4.00 | < 4.00 | > 99 µM (inactive) | < 4.00 | < 4.00 |  | CCNC(=O)CCc1nc(-c2ccccc2)no1
3 | < 4.00 | < 4.00 | > 99 µM (inactive) | < 4.00 | < 4.00 |  | CN(C)C(=O)CCc1nc(-c2ccc(C(C)(C)C)cc2)no1
4 | < 4.00 | < 4.00 | > 99 µM (inactive) | < 4.00 | < 4.00 |  | CNC(=O)CCc1nc(-c2ccc(OC)cc2)no1
5 | < 4.00 | < 4.00 |  | > 6.72 | > 6.72 | > 6.72 | CCCCc1ccc(-c2noc(CCC(=O)NCC)n2)cc1
6 | < 4.00 | < 4.00 | > 99 µM (inactive) | < 4.00 | < 4.00 |  | CCNC(=O)CCc1nc(-c2ccccc2Cl)no1
7 | < 4.00 | < 4.00 | > 99 µM (inactive) | < 4.00 | < 4.00 |  | CC(C)c1ccc(-c2noc(CCC(=O)NC(C)(C)C)n2)cc1
8 | < 4.00 | < 4.00 | > 99 µM (inactive) | < 4.00 | < 4.00 |  | CCNC(=O)CCc1nc(-c2cccc(OC)c2)no1
9 | < 4.00 | < 4.00 |  | > 5.00 | > 6.72 | > 6.72 | CC(C)NC(=O)CCc1nc(-c2ccc(C(C)(C)C)cc2)no1
10 | < 4.00 | < 4.00 | > 99 µM (inactive) | < 4.00 | < 4.00 |  | CCC(C)NC(=O)CCc1nc(-c2ccc(C(C)(C)C)cc2)no1 (configuration not stated)
11 | < 4.00 | < 4.00 | > 99 µM (inactive) | < 4.00 | < 4.00 |  | CC(C)(C)c1ccc(-c2noc(CCC(=O)N3CCOCC3)n2)cc1
12 | < 4.00 | < 4.00 | > 99 µM (inactive) | < 4.00 | < 4.00 |  | CCNC(=O)CCc1nc(-c2ccc(OCC)cc2)no1
13 | < 4.00 | < 4.00 | > 99 µM (inactive) | < 4.00 | < 4.00 |  | CCNC(=O)CCc1nc(-c2ccc(C(C)C)cc2)no1
14 | < 4.00 | < 4.00 |  | > 6.72 | > 6.72 | > 6.72 | CCCCc1ccc(-c2noc(CCC(=O)NC(C)(C)C)n2)cc1
15 | < 4.00 | < 4.00 |  | > 5.00 | > 6.72 | > 6.72 | CC(C)(C)c1ccc(-c2noc(CCC(=O)NC3CC3)n2)cc1
16 | < 4.00 | < 4.00 | > 99 µM (inactive) | < 4.00 | < 4.00 |  | CCNC(=O)CCc1nc(-c2c(Cl)cccc2Cl)no1
17 | < 4.00 | < 4.00 | > 99 µM (inactive) | < 4.00 | < 4.00 |  | CCc1ccc(-c2noc(CCC(=O)NC(C)CC)n2)cc1 (configuration not stated)
18 | < 4.00 | < 4.00 |  | > 6.72 | > 6.72 | > 6.72 | CC(C)(C)c1ccc(-c2noc(CCC(=O)Nc3ccccc3)n2)cc1
19 | < 4.00 | < 4.00 | inactive | < 4.00 | > 6.72 |  | CCCNC(=O)CCc1nc(-c2ccc(C(C)(C)C)cc2)no1
20 | < 4.00 | < 4.00 | > 99 µM (inactive) | < 4.00 | < 4.00 |  | CCNC(=O)CCc1nc(-c2cccc(C)c2)no1
21 | < 4.00 | < 4.00 | > 99 µM (inactive) | < 4.00 | < 4.00 |  | CCC(C)NC(=O)CCc1nc(-c2ccc(C(C)C)cc2)no1 (configuration not stated)
22 | < 4.00 | < 4.00 |  | > 6.72 | > 6.72 | > 6.72 | CC(C)CNC(=O)CCc1nc(-c2ccc(C(C)(C)C)cc2)no1

Continued, compound first:

Row | SMILES | pIC50 [1, 4] | pIC50 [1, 5] | IC50 [2] | pIC50 [3, 4] | pIC50 [3, 5] | pIC50 [2]
23 | CNC(=O)CCc1nc(-c2ccc(F)cc2)no1 | < 4.00 | < 4.00 | > 99 µM (inactive) | < 4.00 | < 4.00 | 
24 | CC(C)(C)NC(=O)CCc1nc(-c2ccccc2)no1 | < 4.00 | < 4.00 | > 99 µM (inactive) | < 4.00 | < 4.00 | 
25 | O=C(O)CCc1nc(-c2ccccc2)no1 | < 4.00 | < 4.00 | > 99 µM (inactive) | < 4.00 | < 4.00 | 
26 | CNC(=O)CCc1nc(-c2ccc(C(C)(C)C)cc2)no1 | < 4.00 | < 4.00 | inactive | > 6.72 | < 4.00 | 
27 | CCCCc1ccc(-c2noc(CCC(=O)NC(C)CC)n2)cc1 (configuration not stated) | < 4.00 | < 4.00 |  | > 6.72 | > 6.72 | > 6.72
28 | CCNC(=O)CCc1nc(-c2cccc(F)c2)no1 | < 4.00 | < 4.00 | > 99 µM (inactive) | < 4.00 | < 4.00 | 
29 | CCOc1ccc(-c2noc(CCC(=O)NC)n2)cc1 | < 4.00 | < 4.00 |  | 5.76 | 6.17 | 5.92
30 | CCc1ccc(-c2noc(CCC(=O)NC(C)(C)C)n2)cc1 | < 4.00 | < 4.00 | > 99 µM (inactive) | < 4.00 | < 4.00 | 
31 | CNC(=O)CCc1nc(-c2ccc(C(C)C)cc2)no1 | < 4.00 | < 4.00 |  | > 6.72 | > 6.72 | > 6.72
32 | CCc1ccc(-c2noc(CCC(=O)NC)n2)cc1 | < 4.00 | < 4.00 | > 99 µM (inactive) | < 4.00 | < 4.00 | 
33 | O=C(CCc1nc(-c2ccccc2)no1)NC1CC1 | < 4.00 | < 4.00 | > 99 µM (inactive) | < 4.00 | < 4.00 | 
34 | CCCCc1ccc(-c2noc(CCC(=O)NC3CC3)n2)cc1 | < 4.00 | < 4.00 | inactive | < 4.00 | > 6.72 | 
35 | C=CCNC(=O)CCc1nc(-c2ccc(C(C)(C)C)cc2)no1 | < 4.00 | < 4.00 |  | > 5.00 | > 6.72 | > 6.72
36 | CC(C)(C)c1ccc(-c2noc(CCC(=O)NC3CCC3)n2)cc1 | < 4.00 | < 4.00 |  | > 5.00 | > 6.72 | > 6.72
37 | CCN(CC)C(=O)CCc1nc(-c2ccc(C(C)(C)C)cc2)no1 | < 4.00 | < 4.00 | > 99 µM (inactive) | < 4.00 | < 4.00 | 
38 | CCNC(=O)CCc1nc(-c2ccc(CC)cc2)no1 | < 4.00 | < 4.00 | > 99 µM (inactive) | < 4.00 | < 4.00 | 
39 | CNC(=O)CCc1nc(-c2ccccc2)no1 | < 4.00 | < 4.00 | > 99 µM (inactive) | < 4.00 | < 4.00 | 
40 | CC(C)(C)c1ccc(-c2noc(CCC(=O)N3CCCCC3)n2)cc1 | < 4.00 | < 4.00 | inactive | < 4.00 | 4.42 | 
41 | CCC(C)NC(=O)CCc1nc(-c2ccccc2)no1 (configuration not stated) | < 4.00 | < 4.00 | > 99 µM (inactive) | < 4.00 | < 4.00 | 
42 | CC(C)(C)NC(=O)CCc1nc(-c2ccc(C(C)(C)C)cc2)no1 | < 4.00 | < 4.00 |  | > 6.72 | 6.24 | 6.24
43 | CC(C)(C)c1ccc(-c2noc(CCC(N)=O)n2)cc1 | < 4.00 | < 4.00 |  | > 6.72 | > 6.72 | > 6.72
44 | CC(C)c1ccc(-c2noc(CCC(=O)NC3CC3)n2)cc1 | < 4.00 | < 4.00 | > 99 µM (inactive) | < 4.00 | < 4.00 | 
45 | CNC(=O)CCc1nc(-c2ccc(C)cc2)no1 | < 4.00 | < 4.00 | inactive | 4.32 | < 4.00 | 
46 | CC(C)(C)c1ccc(-c2noc(CCC(=O)NCC3CCCO3)n2)cc1 (configuration not stated) | < 4.00 | < 4.00 |  | > 6.72 | > 6.72 | > 6.72
47 | CCCCc1ccc(-c2noc(CCC(=O)NC)n2)cc1 | < 4.00 | < 4.00 | > 99 µM (inactive) | < 4.00 | < 4.00 | 
48 | CCc1ccc(-c2noc(CCC(=O)NC3CC3)n2)cc1 | < 4.00 | < 4.00 | > 99 µM (inactive) | < 4.00 | < 4.00 | 
49 | CC(C)(C)c1ccc(-c2noc(CCC(=O)NCc3ccco3)n2)cc1 | < 4.00 | < 4.00 |  | > 6.72 |  | 
50 | CCNC(=O)CCc1nc(-c2ccc(C(C)(C)C)cc2)no1 | < 4.00 | < 4.00 |  | < 4.00 and > 5.00 | > 6.72 | 
51 | CNC(=O)CCc1nc(-c2ccc(Cl)cc2)no1 | < 4.00 | < 4.00 | > 99 µM (inactive) | < 4.00 | < 4.00 | 
